Experimental data as given in ChEMBL document CHEMBL1156252, “Sigma-1 ligands: Tic-hydantoin as a key pharmacophore” (Eur J Med Chem, 2010).

Experiments:
[1] = target: Sigma-1 receptor (Homo sapiens, Jurkat); experiment: Displacement of [3H](+)-pentazocine from sigma 1 receptor in human Jurkat cells by scintillation counting
[2] = Displacement of [3H]DTG […] from sigma 2 receptor in rat cerebral cortex after 120 mins; format: tissue-based
Method in brief: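 Rat cerebral cortex membranes incubated with […] (5 nM) plus (+)-pentazocine (300 nM) to mask σ1 sites, with a concentration range of test compound, 2 h at 22 °C in 5 mM Tris/HCl pH 7.4. […] Bound ligand was collected by GF/B filtration, washed with ice-cold saline and counted by liquid scintillation.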

Structure (SMILES) | IC50 [1] [nM] | IC50 [2] [nM]
CN(CCCN1C(=O)c2ccncc2C1=O)Cc1ccccc1 | > 200 | –
CN(CCCn1c(=O)[nH]c2ccccc2c1=O)Cc1ccccc1 | 116 | –
CN(CCCn1c(=O)[nH]c2ccc(Cl)cc2c1=O)Cc1ccccc1 | > 200 | –
CN(CCCn1c(=O)[nH]c2ccc(I)cc2c1=O)Cc1ccccc1 | 103 | –

Further lines, results first:

IC50 [1] [nM] | IC50 [2] [nM] | Structure (SMILES)
4.5 | – | CN(CCCN1C(=O)C2Cc3ccccc3CN2C1=S)Cc1ccccc1 (centres undefined)
> 200 | – | CN(CCCN1C(=O)[C@H](Cc2ccccc2)N(C)C1=O)Cc1ccccc1
57 | – | CN(CCCN1C(=O)[C@H]2Cc3ccccc3C[C@H]2C1=O)Cc1ccccc1
> 200 | – | CN(CCCN1C(=O)c2cccnc2C1=O)Cc1ccccc1
– | > 500 | CN(CCCN1C(=O)[C@@H]2Cc3ccccc3CN2C1=O)Cc1ccccc1
